From PubChem BioAssay AID652163 (Broad Institute, 2013)
Where “and” joins values, the source holds several entries; their conditions need not be identical. Equal entries are not always repeated. In all, about 360,000 compounds went through this assay and about 500 (0.14%) were called active.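 The calls were made as follows: active = mean inhibition of at least 70% across replicates, with every replicate also reaching that level; inconclusive = mean inhibition reaches 70% but some replicates fall short; inactive = mean inhibition below 70%.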 Shown is part of a subset that was picked to be rich in actives.

Target: Protein S100-A4 (Homo sapiens) (UniProt P26447)
Sequence (P26447 whole entry, looked up): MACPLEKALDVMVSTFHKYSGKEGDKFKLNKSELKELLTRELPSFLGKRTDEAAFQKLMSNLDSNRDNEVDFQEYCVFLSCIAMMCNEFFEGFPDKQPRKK
Assay: human S100A4 protein-peptide interaction blockers – biochemical, fluorescence polarization, TAMRA-MyoIIA peptide, primary screen (AID 652163)
Conditions: at 10.7 µM, stronger effect = higher value
Procedure, shortened: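 Material: human S100A4 monomer with TAMRA-labelled myosin IIA peptide; buffer or medium: HEPES pH 7.2 with CaCl2, KCl, NaCl, DTT, Triton; compound dosing: one concentration per compound; schedule: 5 min incubation before reading; benchmarks: neutral control DMSO, positive control TFP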

Row | SMILES | inhibition
1 | C[C@@H]1CN([C@@H](C)CO)C(=O)Cc2cc(NC(=O)Cc3ccccc3)ccc2O[C@@H]1CN(C)C(=O)Nc1ccc2c(c1)OCO2 | -20.2% (inactive)
2 | CO[C@@H]1CN(C)C(=O)c2cc(NC(=O)Nc3ccc4c(c3)OCO4)ccc2OC[C@@H](C)NC[C@@H]1C | -4.97% (inactive)
3 | Nc1ncnc2c1ncn2C1OC(CO)CC1O (stereo not given) | 0.763% (inactive)
4 | COc1ccc(S(=O)(=O)N(C)C[C@H]2Oc3ccc(NC(=O)Nc4c(C)noc4C)cc3C(=O)N([C@@H](C)CO)C[C@@H]2C)cc1 | -9.31% (inactive)
5 | CN1CCN(C(=O)C[C@@H]2C=C[C@@H](NS(=O)(=O)c3cccc(F)c3)[C@@H](CO)O2)CC1 | 103% (active)
6 | O=C(NCC1CC1)[C@@H]1[C@@H](CO)[C@@H]2Cn3c(ccc(-c4ccncc4)c3=O)[C@H]1N2Cc1nccs1 | 5.95% (inactive)
7 | CN(C)C(=O)c1ccc(-c2ccc([C@@H]3[C@H](C#N)N(C(=O)C4CC4)[C@H]3CO)cc2)cc1 | -6.47% (inactive)
8 | CCCC(O)C#Cc1cnc2c(c1)C(=O)N([C@H](C)CO)C[C@H](C)[C@H](CN(C)S(=O)(=O)c1ccc(C#N)cc1)O2 (stereo not given in full) | -4.33% (inactive)
9 | COc1ccc(CN(C)C[C@H]2Oc3c(NS(=O)(=O)c4ccc(C)cc4)cccc3C(=O)N([C@@H](C)CO)C[C@@H]2C)cc1 | -5.34% (inactive)
10 | Cc1ccc(S(=O)(=O)N(C)C[C@H]2Oc3ccc(NC(=O)Cc4cn(C)c5ccccc45)cc3CC(=O)N([C@@H](C)CO)C[C@H]2C)cc1 | 12.9% (inactive)
11 | Cc1cccc(CN(C)C[C@H]2OCc3cn(nn3)CCCC(=O)N([C@@H](C)CO)C[C@H]2C)c1 | -6.24% (inactive)
12 | C[C@H](CO)N1C[C@H](C)[C@@H](CN(C)Cc2ccncc2)Oc2cc(Br)ccc2S1(=O)=O | -8.65% (inactive)
13 | C[C@@H](NC(=O)C[C@H]1C[C@@H]2c3cc(NC(=O)C4CCC4)ccc3O[C@@H]2[C@@H](CO)O1)c1ccccc1 | 8.72% (inactive)
14 | Cc1cccc(S(=O)(=O)N2C[C@@H]3[C@H](c4ccccc42)[C@H](CO)N3CC2CCOCC2)c1 | 86.4% (active)
15 | CN(C)C(=O)c1ccc(-c2ccc([C@@H]3[C@@H](CO)N4CCCCN(CC5CC5)C[C@H]34)cc2)cc1 | 11.7% (inactive)
16 | CO[C@@H]1CN(C)C(=O)c2ccc(NS(=O)(=O)c3cccc(F)c3)cc2OC[C@H](C)N(C(=O)Cc2cccnc2)C[C@@H]1C | 0.669% (inactive)
17 | O=C(Nc1ccccc1F)N[C@H]1CC[C@@H](CCNS(=O)(=O)c2ccc(F)cc2)O[C@@H]1CO | -5.07% (inactive)
18 | CCC(=O)N1CCCCN2[C@H](C1)[C@@H](c1ccc(/C=C/c3ccccc3)cc1)[C@@H]2CO | 3.9% (inactive)
19 | CC(C)C#Cc1ccc2c(c1)O[C@@H](CN(C)C(=O)Nc1ccccc1)[C@H](C)CN([C@H](C)CO)S2(=O)=O | 15.5% (inactive)
20 | O=C(C[C@@H]1CC[C@@H]2[C@H](COC[C@@H](O)CN2S(=O)(=O)c2ccccc2)O1)NCC1CCCCC1 | -4.89% (inactive)

Row | SMILES | inhibition
21 | CN(C)C(=O)c1cccc(-c2ccc(C3[C@H]4CNC[C@@H]3N4C(=O)Nc3ccccc3F)cc2)c1 (stereo not given in full) | -26.3% (inactive) and -7.38% (inactive)
22 | O=C(C[C@H]1CC[C@H]2[C@@H](COC[C@@H](O)CN2C(=O)Nc2ccc(C(F)(F)F)cc2)O1)NC1Cc2ccccc2C1 | 9.1% (inactive)
23 | C[C@@H]1CN([C@H](C)CO)C(=O)c2cc(NC(=O)Nc3ccc(F)cc3)ccc2O[C@@H](C)CCCCO[C@H]1CN(C)Cc1ccc(Cl)c(Cl)c1 | 4.63% (inactive)
24 | Cn1cnc(S(=O)(=O)N2C[C@H](O)COC[C@@H]3O[C@H](CC(=O)NC4Cc5ccccc5C4)CC[C@H]32)c1 | 2.44% (inactive)
25 | Cc1cccc(S(=O)(=O)N2C[C@H]3[C@@H](c4ccccc42)[C@H](CO)N3Cc2ccc3c(c2)OCO3)c1 | 7.88% (inactive)
26 | CCCNC(=O)[C@@H]1[C@@H](CO)[C@@H]2Cn3c(cccc3=O)[C@H]1N2C(=O)C1CCC1 | 6.67% (inactive)
27 | CO[C@H]1CN(C)C(=O)c2cc(NC(=O)C3CC3)ccc2OC[C@H](C)N(C(=O)CN(C)C)C[C@H]1C | 99.6% (active)
28 | O=C(N[C@@H]1CC[C@@H](CC(=O)N2CCc3ccccc3C2)O[C@@H]1CO)C1CCOCC1 | 13.9% (inactive)
29 | COc1ccccc1S(=O)(=O)N[C@@H]1C=C[C@H](CC(=O)N2CCN(C)CC2)O[C@@H]1CO | 59.7% (inactive)
30 | C[C@H](CO)N1C[C@H](C)[C@@H](CN(C)C(=O)Nc2ccccc2)Oc2ncc(C3=CCCC3)cc2C1=O | 2.15% (inactive)
31 | C[C@@H]1CN([C@@H](C)CO)C(=O)c2cc(NS(=O)(=O)c3cn(C)cn3)ccc2O[C@@H]1CN(C)C(=O)NC1CCCCC1 | 12.5% (inactive)
32 | C[C@@H]1CN([C@H](C)CO)C(=O)c2cc(NC(=O)CCCCCC(=O)Nc3ccccc3N)ccc2O[C@H]1CN(C)C(=O)Nc1ccc(C(F)(F)F)cc1 | -13% (inactive)
33 | O=C(C[C@H]1CC[C@@H]2[C@H](COC[C@H](O)CN2CCC(F)(F)F)O1)NCC1CC1 | -3.95% (inactive)
34 | O=C(C[C@H]1C[C@H]2c3cc(NC(=O)Nc4ccccc4)ccc3O[C@H]2[C@H](CO)O1)NC1CCCC1 | -3.39% (inactive)
35 | C[C@@H]1CCCCO[C@@H](CN(C)C(=O)Cc2ccccc2)[C@H](C)CN([C@@H](C)CO)C(=O)c2cc(NC(=O)Nc3ccc4c(c3)OCO4)ccc2O1 | 121% (active)
36 | CCCC(=O)N1CC2(C1)CN(C(=O)Nc1cccc(F)c1)[C@@H](CO)c1c2c2ccc(OC)cc2n1C | 14.3% (inactive)
37 | CS(=O)(=O)Nc1ccc2c(c1)[C@H]1C[C@H](CC(=O)NC3CCCC3)O[C@@H](CO)[C@H]1O2 | 5.62% (inactive)
38 | CN1c2ccc([N+](=O)[O-])cc2C(C)(C)C12C=Cc1cc(C(=O)O)ccc1O2 (stereo not given) | -14.5% (inactive)
39 | O=C(C[C@H]1C=C[C@H](NC(=O)NC2CCCCC2)[C@H](CO)O1)NCc1ccccc1 | 11.3% (inactive)
40 | COc1ccc(NC(=O)N[C@H]2CC[C@@H](CCNS(=O)(=O)c3cccc(Cl)c3)O[C@H]2CO)cc1 | 18.1% (inactive)
